INS-1E GSIS act = GLuc luminescence reporter in INS-1E cells, primary screen for activators of glucose-dependent secretion of insulin | INS-1E GLuc reporter insulin secretion, 2-3 h | activation, % at 16.6 µM | actives 0.61% (n = 370,000) | AID 743287;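 active means lowest replicate activation of at least 40%, so every replicate reaches that level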;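 further: 0% = median of neutral control wells and 100% = median of IBMX positive control wells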
AF4-AF9 inh = blocks AF4 peptide binding to human AF9; P42568; AlphaScreen, biotin-AF4 peptide binding to FLAG-AF9; inhibition, % at 10 µM; actives 0.47% (n = 350,000);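 active means every replicate reaching a set inhibition limit, whatever the replicate mean, cut at about 25% in these data; inconclusive means mean inhibition reaches that limit but some replicates miss it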;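 further: 0% = plate neutral control median and 100% = total signal loss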
Target sequence (P42568 whole entry, looked up): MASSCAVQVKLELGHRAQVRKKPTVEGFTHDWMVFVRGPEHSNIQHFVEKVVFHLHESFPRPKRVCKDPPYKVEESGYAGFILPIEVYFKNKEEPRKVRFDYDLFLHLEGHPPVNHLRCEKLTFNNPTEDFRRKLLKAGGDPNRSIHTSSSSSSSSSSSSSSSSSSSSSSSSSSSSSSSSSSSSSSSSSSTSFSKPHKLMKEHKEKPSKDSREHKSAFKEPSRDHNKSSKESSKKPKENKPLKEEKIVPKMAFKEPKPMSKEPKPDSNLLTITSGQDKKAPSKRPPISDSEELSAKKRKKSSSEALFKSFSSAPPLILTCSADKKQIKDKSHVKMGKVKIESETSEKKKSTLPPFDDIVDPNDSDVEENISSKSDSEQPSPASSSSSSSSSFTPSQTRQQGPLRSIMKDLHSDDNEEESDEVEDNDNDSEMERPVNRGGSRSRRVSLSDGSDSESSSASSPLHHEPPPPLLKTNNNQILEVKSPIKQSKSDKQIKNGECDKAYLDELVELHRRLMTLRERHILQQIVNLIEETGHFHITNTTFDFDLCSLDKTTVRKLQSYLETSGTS
EWS-Fli block = inhibitors of EWS/Fli oncoprotein transcriptional activity; A673 NR0B1-luciferase reporter, viability-normalised; inhibition, % at 12.6 µM; actives 0.67% (n = 350,000);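 active means mean inhibition of at least 50% after viability correction, with every replicate also passing that limit; inconclusive means mean reaches 50% but only one of two replicates passes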;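 further: firefly luciferase signal divided by Alamar Blue viability fluorescence both relative to DMSO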
XiGFP reactiv = activators of X-chromosome reactivation in mouse fibroblasts; XiGFP mouse fibroblasts, % GFP-positive cells imaging, 3 d; cells co-treated with 5-aza-dC sensitizer; scaled so ellipticine positive control = 100%; activation, % at 7.58 µM; actives 0.055% (n = 360,000); AID 743238;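 active means mean normalized replicate activation at least 10% and every replicate at or above 10%; inconclusive means only one of the two criteria met; inactive means mean below 10% and not all replicates reach 10%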;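 further: 0% = median of on-plate neutral control wells and 100% = ellipticine 6 µM median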
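Assay system – SV40-immortalized XiGFP fibroblast cells, line 68-5-11 · Buffer or medium – DMEM supplemented with 5-aza-dC as sensitizing agent · Dosing – one concentration, pinned · Benchmarks – positive control ellipticine, 6 µM final · Times – 3 days compound exposure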
PGC1a acetyl inh = lowers PGC1a acetylation signal in U2OS cells; AlphaScreen anti-acetyl-lysine; with virally co-expressed GCN5 acetyltransferase; inhibition, % at 15.6 µM; actives 0.17% (n = 350,000);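 active means every replicate shows inhibition of at least 40%; inconclusive means mean inhibition at least 40% but some replicate below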;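 further: 0% = neutral control wells and 100% = positive control wells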
PAX8 inh HTS = lowers PAX8-driven luciferase in RMG-I cells | inhibition, % at 12.6 µM | actives 1.2% (n = 360,000) | RMG-I TPO-luciferase reporter, SteadyGlo, 24 h;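 active means mean replicate inhibition at least 60% with every replicate also reaching 60%; inconclusive means only one of the two criteria is met; inactive means mean below 60% and not all replicates reaching 60%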;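 further: luciferase light reporting Pax8 driven TPO promoter activity; plate controls were median of neutral control wells for no effect and mitoxantrone controls for full effect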
* marks the source's active call; other numbers are inactive results; ? = inconclusive; . = not tested or not shown. A selection: hits, their analogues and other compounds. The true share with any hit is near 2.1%.

SMILES	INS-1E GSIS act	AF4-AF9 inh	EWS-Fli block	XiGFP reactiv	PGC1a acetyl inh	PAX8 inh HTS
C=C1C(=O)C23C(O)C1CCC2C12CCCC(C)(COC(C)=O)C1C(O)C3(O)OC2 (centres undefined)	162*	-7	57*	2	.	123*
Cc1ccc(NC(=O)/C=C/c2ccc([N+](=O)[O-])s2)cc1	32	.	.	97*	.	39
COc1ccccc1C#Cc1ccc([C@H]2[C@H](CO)N3CCCCN(S(C)(=O)=O)C[C@@H]23)cc1	-23	2	-5	0	-6	10
CCC(=O)N1CC2(CN(Cc3ccc(F)cc3)C2)c2c(n(C)c3cc(OC)ccc23)[C@H]1CO	-6	5	-3	0	2	.
CCN(CC)CC(O)Cn1c2ccccc2c2ccccc21 (centres undefined)	6	.	.	.	1	.
O=C(C[n+]1cc(-c2ccccc2)n2c1CCCCC2)c1ccc(Cl)cc1	-4	2	-15	0	-6	40
CC(C)NC(=O)N(C)C[C@@H]1Oc2c(NC(=O)C3CC3)cccc2C(=O)N([C@@H](C)CO)C[C@H]1C	9	-16	0	0	6	-31
CS(=O)(=O)N1CCN(c2ccc(NC(=O)c3ccc(-c4ccc(Cl)cc4)o3)cc2)CC1	80*	.	.	.	-3	.
COc1ccc(CCC(=O)NC2CCC(C)CC2)cc1 (centres undefined)	77*	-1	-22	0	-4	-14
O=C(CSc1cccc2cccnc12)N/N=C/c1ccncc1	6	-1	2	0	.	-10
COc1ccc2c(c1)C(C)=CC(C)(C)N2S(=O)(=O)c1ccc(C)cc1	-5	4	?	0	-24	79*
CC(=O)c1ccc(NC(=O)COC(=O)c2ccccc2Sc2ccccc2C#N)cc1	-2	-1	-6	0	-1	-5
C[C@@H]1CCCCO[C@@H](CN(C)S(=O)(=O)c2ccc(F)cc2)[C@@H](C)CN([C@H](C)CO)C(=O)c2cc(NC(=O)Nc3ccc4c(c3)OCO4)ccc2O1	4	-3	0	0	-5	-8
COc1ccc(C(=O)Nc2ccc3ccccc3c2)cc1	11	-4	61*	0	5	-6
Cc1ccc(-n2cc(CN3CCN(Cc4nccn4C)CC3)c(-c3cccc(C)c3)n2)cc1	-17	29*	-1	0	-7	-7
Cc1ccc(S(=O)(=O)Nc2ccc3c(c2)C(=O)N([C@@H](C)CO)C[C@@H](C)[C@H](CN(C)Cc2ccc(C(F)(F)F)cc2)OCCCC[C@@H](C)O3)cc1	-11	-3	45	1	0	108*
C[C@@H]1CN([C@@H](C)CO)C(=O)Cc2cc(NS(=O)(=O)c3ccccc3)ccc2O[C@@H]1CN(C)C(=O)Nc1cccc2ccccc12	3	0	6	0	0	73*
Cc1ccc(S(=O)(=O)N[C@H]2CC[C@@H](CC(=O)N3CCN(c4ccccc4)CC3)O[C@H]2CO)cc1	-5	0	3	0	-1	2
CCOc1ccc(-n2c(-c3ccccc3)c[n+]3c2CCC3)cc1	12	-1	30	0	-9	82*
C[C@H]1CCCCO[C@H](CN(C)C(=O)CCC(F)(F)F)[C@@H](C)CN([C@@H](C)CO)C(=O)c2cc(NC(=O)CCCN(C)C)ccc2O1	10	.	-18	0	8	-2
Cc1cccc(-c2ccc(C3[C@@H]4CN(Cc5cccc(F)c5)C[C@H]3N4)cc2)c1 (some centres undefined)	70*	.	-8	0	-21	-6
CC1(C)C[C@H](O)[C@]2(CO)CC[C@]3(C)C(=CCC4[C@@]5(C)CC[C@H](O)C(C)(C)C5CC[C@]43C)[C@@H]2C1 (some centres undefined)	.	-4	-2	.	-14	.
C[C@H]1CN([C@@H](C)CO)S(=O)(=O)c2ccc(-c3cccc(C#N)c3)cc2O[C@H]1CN(C)C	10	-2	4	0	-7	-11
C[C@@H]1CN([C@@H](C)CO)C(=O)c2cc(NC(=O)c3ccncc3)ccc2O[C@@H](C)CCCCO[C@H]1CN(C)S(=O)(=O)c1cn(C)cn1	11	0	-6	1	-11	-9
CCOc1ccc(-c2noc(CCC(=O)NC)n2)cc1OCC	56*	.	.	.	6	-17
SMILES	INS-1E GSIS act	AF4-AF9 inh	EWS-Fli block	XiGFP reactiv	PGC1a acetyl inh	PAX8 inh HTS
Cc1ccc2c(C)c(C(=O)N(Cc3ccc(N(C)C)cc3)C3CCS(=O)(=O)C3)oc2c1 (centres undefined)	.	38*	9	0	-13	17
Cc1ccc(S(=O)(=O)N2C[C@@H]3N[C@H](C2)[C@@H]3c2ccc(-c3cccc(C)c3)cc2)cc1	337	.	-2	0	-66	-6
C[C@@H]1CCCCO[C@H](CN(C)Cc2ccc(Cl)c(Cl)c2)[C@H](C)CN([C@@H](C)CO)C(=O)c2cc(NC(=O)Nc3ccc(F)cc3)ccc2O1	-10	4	4	0	?	75*
CC(C)CC#Cc1ccc2c(c1)O[C@H](CN(C)C(=O)c1cnccn1)[C@@H](C)CN([C@H](C)CO)S2(=O)=O	-20	1	6	-2	-3	-5
O=c1cc(-c2cccc(F)c2)[nH]c2ccccc12	6	-3	66*	0	.	57
O=C1N[C@H](Cc2ccccc2)COCc2cn(nn2)CC[C@@H]1Cc1ccc(Cl)cc1	3	.	.	0	.	.
O=C(N/N=C/c1cc(Br)c(O)c(Br)c1O)c1cccnc1	-8	-1	5	0	4	26
C[C@H]1CCCCO[C@H](CN(C)S(=O)(=O)c2ccc(Cl)cc2)[C@@H](C)CN([C@@H](C)CO)C(=O)c2cc(NS(=O)(=O)c3ccccc3)ccc2O1	-13	2	23	0	-6	74*
Nc1c(C(=O)Nc2ccc(Cl)c(C(=O)O)c2)sc2nc3c(cc12)CCCC3	-12	-3	.	0	-2	9
CN(C)C(=O)c1ccc(N=Nc2c(O)c3ccccc3[nH]c2=O)cc1	-10	0	-14	0	4	11
C[C@@H]1CN([C@@H](C)CO)C(=O)c2cc(C#Cc3ccccc3F)cnc2O[C@H]1CN(C)S(=O)(=O)c1ccccc1F	4	0	-18	0	-11	.
Cc1ccc(-n2nc3c(N4CCC(C(=O)NCCc5cccs5)CC4)nnc(C)c3c2C)cc1	7	0	.	0	.	71*
Cc1cc(C(=O)OCC(=O)NCc2ccc(F)cc2)c2ccccc2n1	0	0	0	0	3	5
Cn1c(=O)c2c(nc3n2CCCN3CCc2ccccc2)n(C)c1=O	48*	-1	2	0	.	13
Clc1ccc(-n2ncc3c(N4CCCCCC4)ncnc32)cc1	-7	5	80*	0	-8	-7
CCn1nnc(NC(=O)c2cccnc2Cl)n1	.	.	.	.	14	.
O=C(Cc1cccnc1)N1CC(=O)N2[C@H](CO)[C@@H](c3ccc(C4=CCCC4)cc3)[C@H]2C1	-9	3	11	0	-2	-5
O=C(NCCCN1CCCC1)c1ccc2c(c1)N(Cc1ccccc1)CCS2	11	13	3	0	2	3
COCCNc1nc(Oc2cncc(Cl)c2)c2sccc2n1	55*	-2	-4	0	37	-6
O=C(Nc1ccccc1F)N1CCCCN2[C@H](CO)[C@@H](c3ccc(C#Cc4ccccc4)cc3)[C@H]2C1	-11	8	.	0	-42	66*
CN1c2ccccc2N(C)C1(C)c1ccccc1	-8	49*	5	0	.	92*
OC[C@@H]1CC[C@@H]2O[C@H](CCc3ccc(C#CCc4ccccc4)cc3)[C@H](n3cc(-c4ccccc4)nn3)C[C@@H]2O1	.	-1	1	.	-10	62*
